This note sets out measurements from ChEMBL document CHEMBL1133753, “6-N-Acyltriciribine analogues: structure-activity relationship between acyl carbon chain length and activity against HIV-1” (J Med Chem, 2000).

For assay [1], the system named is CEM-SS. Put plainly: Visual cytotoxicity was scored on CEM-SS cells. As to conditions: Homo sapiens. It counts as functional, cell-based.
Assay [2] in a line: Antiviral activity against HSV-1 was determined using BSC-1 cells by an enzyme-linked immunosorbent assay (ELISA). It counts as functional, cell-based. As to conditions: Cercopithecidae. In general terms: In an ELISA, binding on a coated surface is turned into a signal by an enzyme label.
Assay [3] concerns HFF. Put plainly: Antiviral activity against HCMV was determined by plaque reduction assay using HFF cells. The note with it: Homo sapiens. Format: functional, cell-based.
Assay [4] can be described thus: (§1) Cytotoxicity measured as Inhibition of KB cell growth was assessed. It counts as functional, cell-based. The note with it: Homo sapiens.
Assay [5] concerns HFF. The assay is described as follows: Visual cytotoxicity was scored on uninfected HFF cells. It counts as functional, cell-based. The note with it: Homo sapiens.
For assay [6], the system named is CEM-SS. Put plainly: Intracellular phosphorylation (100 uM) in uninfected CEM-SS cells was studied after 24 hrs of Incubation. It counts as functional, cell-based. As to conditions: Homo sapiens. Summed up: (§2)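 Uninfected cells grown in suspension with compound at the stated extracellular concentration for 5 or 24 h. Cells pelleted and washed in cold Puck's saline with glucose. Nucleotides extracted with 0.6 N TCA on ice, neutralized with freon/0.5 M triethylamine, then separated by reverse-phase C18 HPLC (formic acid pH 2.5 to 50% methanol gradient), UV 254/290 nm; peaks identified by electrospray MS in a separate run. TCN-P quantified against standards and converted to μM using 1.9 pL/cell.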

Assay [7] is described as follows: Antiviral activity was evaluated by RT (reverse transcriptase) activity in cells acutely infected with HIV-1.
The nature of assay [8]: as §1. It counts as cell-based. As to conditions: Homo sapiens. Summed up: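 KB cells plated at 5000/well and incubated overnight at 37 °C. Compound added in triplicate at eight concentrations, then 48 h at 37 °C in CO₂ (two population doublings). Cells fixed with 95% ethanol, stained with 0.1% crystal violet, dye eluted with acidified ethanol and read at 570 nm. IC50 taken from linear regression of % inhibition vs log concentration.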

For assay [9], the system named is CEM-SS. The assay is described as follows: Intracellular phosphorylation (10 uM) in uninfected CEM-SS cells was studied. Format: functional, cell-based. As to conditions: Homo sapiens. Summed up:
as §2

Assay [10] deals with CEM-SS. The assay is described as follows: Intracellular phosphorylation (100 uM) studied, after 5 hrs of Incubation. Format: functional, cell-based. As to conditions: Homo sapiens. Summed up:
as §2

Assay [11] relates to CEM-SS. The assay is described as follows: Intracellular phosphorylation (10 uM) in uninfected CEM-SS cells was studied after 24 hrs of Incubation. Format: functional, cell-based. As to conditions: Homo sapiens. Summed up: as §2
A further assay is filed under the species Homo sapiens. Put plainly: Intracellular phosphorylation (100 uM) in uninfected AA2 cells was studied, after 5 hrs of Incubation. It counts as functional, cell-based. Summed up:
as §2

A word on the IC50: it is the concentration that inhibits the measured activity by half. For `CCCCCCCCCCCC(=O)NC1=NN(C)c2ncnc3c2c1cn3C1O[C@H](CO)[C@@H](O)[C@H]1O` (some centres undefined), the half-inhibitory concentration (IC50) in the assay on CEM-SS [1] was 32 µM; in [2], 45 µM; in the assay with HFF [3], 12 µM; in assay [4], 75 µM; with HFF [5], 21 µM.
Turning to `CC(=O)NC1=NN(C)c2ncnc3c2c1cn3C1O[C@H](CO)[C@@H](O)[C@H]1O` (some centres undefined), the concentration for half-maximal inhibition (IC50) (in the assay on CEM-SS [1]; in [2]; in the assay on HFF [3]; in assay [4]; in the assay on HFF [5]) was more than 100 µM in each case.
Regarding `CCCCCCCCCC(=O)NC1=NN(C)c2ncnc3c2c1cn3C1O[C@H](CO)[C@@H](O)[C@H]1O` (some centres undefined), the concentration for half-maximal inhibition (IC50) is 32 µM in the assay with CEM-SS [1]; more than 100 µM in assay [2]; 12 µM with HFF [3]; 40 µM in [4]; 21 µM in the assay with HFF [5].
Turning to `CCCCCCCC(=O)NC1=NN(C)c2ncnc3c2c1cn3C1O[C@H](CO)[C@@H](O)[C@H]1O` (some centres undefined), the IC50 in the assay with CEM-SS [1] is 32 µM; in assay [2], more than 100 µM; with HFF [3] it was 12 µM; in assay [4] it was 40 µM; in the assay with HFF [5] it was 21 µM.
For the compound `CCCC(=O)NC1=NN(C)c2ncnc3c2c1cn3C1O[C@H](CO)[C@@H](O)[C@H]1O` (some centres undefined), the IC50 in the assay on CEM-SS [1] is more than 100 µM; in assay [2], more than 100 µM; in the assay with HFF [3], 10 µM; in assay [4], 100 µM; in the assay with HFF [5], 100 µM.
In the case of `CCCCC(=O)NC1=NN(C)c2ncnc3c2c1cn3C1O[C@H](CO)[C@@H](O)[C@H]1O` (some centres undefined), the IC50 in the assay with CEM-SS [1] was 32 µM; in [2] it was more than 100 µM; in the assay with HFF [3], 0.45 µM; in assay [4], 30 µM; with HFF [5], more than 100 µM. Besides, in the assay on CEM-SS [6], the Concentration is 710 µM.
For the compound `CN1N=C(N)c2cn([C@@H]3O[C@H](COP(=O)(O)O)[C@@H](O)[C@H]3O)c3ncnc1c23` [TRICIRIBINE PHOSPHATE], the IC50 in assay [7] was 0.04 µM; in the assay with CEM-SS [1] it was more than 1 µM; in assay [2], 20 µM; in [4], 10 µM.
For `CN1N=C(NC(=O)C(C)(C)C)c2cn(C3O[C@H](CO)[C@@H](O)[C@H]3O)c3ncnc1c23` (some centres undefined), the IC50 (in the assay on CEM-SS [1]; in assay [2]; with HFF [3]; in [4]; in the assay on HFF [5]) was more than 100 µM in each case.
Regarding `CC(C)C(=O)NC1=NN(C)c2ncnc3c2c1cn3C1O[C@H](CO)[C@@H](O)[C@H]1O` (some centres undefined), the IC50 (in the assay on CEM-SS [1]; in [2]; in the assay on HFF [3]; in assay [4]; in the assay with HFF [5]) was more than 100 µM each time.
For `CCC(=O)NC1=NN(C)c2ncnc3c2c1cn3C1O[C@H](CO)[C@@H](O)[C@H]1O` (some centres undefined), the IC50 in assay [8] was more than 100 µM; in the assay with CEM-SS [1], more than 100 µM; in [2], more than 100 µM; with HFF [3] it was 40 µM; with HFF [5], 100 µM.
`CCCCCC(=O)NC1=NN(C)c2ncnc3c2c1cn3C1O[C@H](CO)[C@@H](O)[C@H]1O` (some centres undefined): the IC50 is 45 µM in the assay with CEM-SS [1]; more than 100 µM in assay [2]; 8.8 µM in the assay with HFF [3]; 40 µM in assay [4]; 100 µM in the assay with HFF [5].
The compound `CCCCCCCCC(=O)NC1=NN(C)c2ncnc3c2c1cn3C1O[C@H](CO)[C@@H](O)[C@H]1O` (some centres undefined) had a Concentration with CEM-SS [9] of 243 µM. For the same compound, the IC50 with CEM-SS [1] is 32 µM; in assay [2], more than 100 µM; in the assay on HFF [3] it was 12 µM; in assay [4] it was 65 µM; in the assay with HFF [5], 21 µM.
For the compound `CCCCCCC(=O)NC1=NN(C)c2ncnc3c2c1cn3C1O[C@H](CO)[C@@H](O)[C@H]1O` (some centres undefined), the Concentration in the assay with CEM-SS [10] amounted to 850 µM; in the assay with CEM-SS [11], 225 µM; in the assay filed under Homo sapiens, 48 µM. The IC50 with CEM-SS [1] is 32 µM; in [2], more than 100 µM; in the assay with HFF [3], 11 µM; in assay [4] it was 30 µM; in the assay on HFF [5] it was 32 µM.
For the compound `CN1N=C(NC(=O)c2ccccc2)c2cn(C3O[C@H](CO)[C@@H](O)[C@H]3O)c3ncnc1c23` (some centres undefined), the IC50 (in the assay with CEM-SS [1]; in [2]; with HFF [3]; in assay [4]; with HFF [5]) was more than 100 µM each time.
